species: Cavia porcellus; experiment: In vitro Functional activity on the isolated guinea pig gallbladder following incubation at 1 micro M percent contraction normalized to that for CCK-8
Procedure, shortened: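 Contraction is expressed as percent of the CCK-8 (1 μM) response. Non-contracting compounds were tested for antagonism against a CCK-8 curve (10⁻¹¹ to 10⁻⁶ M).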

In order of rising Activity:
1. CC(C)N(C(=O)CN1C(=O)C(NC(=O)Nc2cccc(N(C)C)c2)C(=O)N(c2ccccc2)c2ccccc21)c1ccccc1 (stereo not given)  29%
2. CC(C)N(C(=O)CN1C(=O)C(NC(=O)Nc2cccc(-c3nn[nH]n3)c2)C(=O)N(c2ccccc2)c2ccccc21)c1ccccc1 (stereo not given)  64%

species: Cavia porcellus; experiment: In vitro functional activity on the isolated guinea pig gallbladder; set-up: concentration or dose not given beside the values

In order of rising Activity:
1. CC(C)N(C(=O)CN1C(=O)C(NC(=O)NCc2ccccc2)C(=O)N(c2ccccc2)c2ccccc21)c1ccccc1 (stereo not given)  1%
2. CC(C)N(C(=O)CN1C(=O)C(NC(=O)Nc2cccc(OCCN(C)C)c2)C(=O)N(c2ccccc2)c2ccccc21)c1ccccc1 (stereo not given)  2%
3. Cc1cccc(NC(=O)NC2C(=O)N(CC(=O)N(c3ccccc3)C(C)C)c3ccccc3N(c3ccccc3)C2=O)c1 (stereo not given)  5%
4. CC(C)N(C(=O)CN1C(=O)C(NC(=O)c2c[nH]c3ccccc23)C(=O)N(c2ccccc2)c2ccccc21)c1ccccc1 (stereo not given)  5%
5. CC(C)N(C(=O)CN1C(=O)C(NC(=O)Nc2cccc(Cl)c2)C(=O)N(c2ccccc2)c2ccccc21)c1ccccc1 (stereo not given)  7%
6. CC(C)N(C(=O)CN1C(=O)C(NC(=O)Nc2ccc(C(=O)O)cc2)C(=O)N(c2ccccc2)c2ccccc21)c1ccccc1 (stereo not given)  14%
7. CC(C)N(C(=O)CN1C(=O)C(NC(=O)Nc2ccccc2O)C(=O)N(c2ccccc2)c2ccccc21)c1ccccc1 (stereo not given)  16%
8. Cc1ccc(NC(=O)NC2C(=O)N(CC(=O)N(c3ccccc3)C(C)C)c3ccccc3N(c3ccccc3)C2=O)cc1 (stereo not given)  20%
9. CC(C)NC(=O)NC1C(=O)N(CC(=O)N(c2ccccc2)C(C)C)c2ccccc2N(c2ccccc2)C1=O (stereo not given)  22%
10. CC(C)N(C(=O)CN1C(=O)C(NC(=O)Cc2ccccc2)C(=O)N(c2ccccc2)c2ccccc21)c1ccccc1 (stereo not given)  28%
11. Cc1ccccc1NC(=O)NC1C(=O)N(CC(=O)N(c2ccccc2)C(C)C)c2ccccc2N(c2ccccc2)C1=O (stereo not given)  34%
12. CC(C)N(C(=O)CN1C(=O)C(NC(=O)c2cc3ccccc3o2)C(=O)N(c2ccccc2)c2ccccc21)c1ccccc1 (stereo not given)  35%
13. COc1ccc(NC(=O)NC2C(=O)N(CC(=O)N(c3ccccc3)C(C)C)c3ccccc3N(c3ccccc3)C2=O)cc1 (stereo not given)  38%
14. CC(C)N(C(=O)CN1C(=O)C(NC(=O)c2ccncc2)C(=O)N(c2ccccc2)c2ccccc21)c1ccccc1 (stereo not given)  43%
15. CC(C)N(C(=O)CN1C(=O)C(NC(=O)c2cccnc2)C(=O)N(c2ccccc2)c2ccccc21)c1ccccc1 (stereo not given)  43%
16. CC(C)N(C(=O)CN1C(=O)C(NC(=O)Nc2cccc(S(C)(=O)=O)c2)C(=O)N(c2ccccc2)c2ccccc21)c1ccccc1 (stereo not given)  53%
17. CC(C)N(C(=O)CN1C(=O)C(NC(=O)c2cccc(C(=O)O)c2)C(=O)N(c2ccccc2)c2ccccc21)c1ccccc1 (stereo not given)  56%
18. CC(C)N(C(=O)CN1C(=O)C(NC(=O)c2ccccc2)C(=O)N(c2ccccc2)c2ccccc21)c1ccccc1 (stereo not given)  57%
19. CC(C)N(C(=O)CN1C(=O)C(NC(=O)Nc2cccc(N(C)C)c2)C(=O)N(c2ccccc2)c2ccccc21)c1ccccc1 (stereo not given)  58%
20. CC(C)N(C(=O)CN1C(=O)C(NC(=O)c2ccccc2C(=O)O)C(=O)N(c2ccccc2)c2ccccc21)c1ccccc1 (stereo not given)  58%
21. CSc1cccc(NC(=O)NC2C(=O)N(CC(=O)N(c3ccccc3)C(C)C)c3ccccc3N(c3ccccc3)C2=O)c1 (stereo not given)  58%
22. CC(C)N(C(=O)CN1C(=O)C(NC(=O)Nc2cccc(C(N)=O)c2)C(=O)N(c2ccccc2)c2ccccc21)c1ccccc1 (stereo not given)  76%
23. CC(C)N(C(=O)CN1C(=O)C(NC(=O)Nc2cccc(OCC(=O)N(C)C)c2)C(=O)N(c2ccccc2)c2ccccc21)c1ccccc1 (stereo not given)  77%
24. COc1cccc(NC(=O)NC2C(=O)N(CC(=O)N(c3ccccc3)C(C)C)c3ccccc3N(c3ccccc3)C2=O)c1 (stereo not given)  78%
25. CC(C)N(C(=O)CN1C(=O)C(NC(=O)Nc2cccc(OCC(=O)N3CCOCC3)c2)C(=O)N(c2ccccc2)c2ccccc21)c1ccccc1 (stereo not given)  78%
26. CC(C)N(C(=O)CN1C(=O)C(NC(=O)Nc2cccc(-c3nn[nH]n3)c2)C(=O)N(c2ccccc2)c2ccccc21)c1ccccc1 (stereo not given)  79%
27. CC(C)N(C(=O)CN1C(=O)C(NC(=O)Nc2cccc(CC(=O)O)c2)C(=O)N(c2ccccc2)c2ccccc21)c1ccccc1 (stereo not given)  89%
28. CC(C)N(C(=O)CN1C(=O)C(NC(=O)Nc2cccc(OCC(N)=O)c2)C(=O)N(c2ccccc2)c2ccccc21)c1ccccc1 (stereo not given)  95%
